Laboratory results as given in ChEMBL document CHEMBL1250464, “The marine sponge metabolite mycothiazole: a novel prototype mitochondrial complex I inhibitor” (Bioorg Med Chem, 2010).
Activity calls are given as the source filed them. The calls are words filed in the database; no cut-off is given here.

What was measured:
T47D [1] = assay: Inhibition of hypoxia-induced HIF-1 activation in human T47D cells at 0.1 to 1000 nM by luciferase reporter gene assay; type: cell-based
Method in brief: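 T47D cells (DMEM/F12, 10% FBS) carrying the pHRE3-TK-Luc HIF-1 luciferase reporter were exposed to hypoxia (1% O₂) for 16 h with compound at 0.1, 0.3, 1, 3, 10, 30, 100 and 1000 nM. Cycloheximide at 100 μM served as positive control. Data are from one representative triplicate experiment, mean ± SD.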

MDA-MB-231 = assay: Cytotoxicity against human MDA-MB-231 cells assessed as inhibition of cell proliferation after 48 hrs by SRB assay; type: functional, cell-based
T47D [2] = assay: Reduction of hypoxia-induced VEGF mRNA expression in human T47D cells treated after 16 hrs of hypoxia by RT-PCR analysis; type: functional, cell-based
Method in brief: (§1)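 T47D cells held at 1% O2 for 16 h with or without compound. Total RNA measured by real-time RT-PCR, normalized to 18S rRNA, and expressed relative to the normoxic control. Mean of two independent experiments.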

T47D [3] = assay: Cytotoxicity against human T47D cells assessed as inhibition of cell proliferation after 48 hrs by SRB assay relative to control; type: functional; design: scale not given: the % may be the effect or the level left
T47D [4] = assay: Reduction of hypoxia-induced GLUT1 mRNA expression in human T47D cells treated after 16 hrs of hypoxia by RT-PCR analysis; type: functional, cell-based; method in brief: as §1
T47D [5] = assay: Reduction of hypoxia-induced GLUT1 mRNA expression in human T47D cells at 0.1 uM treated after 16 hrs of hypoxia by RT-PCR analysis; type: functional, cell-based
Method in brief: (§2)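 T47D cells were held at 1% O₂ for 16 h with or without compound. Total RNA was isolated and target mRNA was quantified by real-time RT-PCR, normalized to 18S rRNA, and expressed relative to the normoxic control. Values are averages of two independent experiments.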

T47D [6] = assay: Inhibition of electron transport protein complex 1-mediated cellular respiration in digitonin-permeabilized human T47D cells at 30 nM presence of succinate; type: cell-based
T47D [7] = assay: Reduction of hypoxia-induced VEGF mRNA expression in human T47D cells at 0.1 uM treated after 16 hrs of hypoxia by RT-PCR analysis; type: functional, cell-based; method in brief: as §2
T47D [8] = assay: Inhibition of 1,10-phenanthroline-induced HIF-1 activation in human T47D cells at up to 10 uM by luciferase reporter gene assay; type: cell-based
Method in brief: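 T47D cells carrying the pHRE3-TK-Luc HIF-1 luciferase reporter. HIF-1 induced chemically with 10 μM 1,10-phenanthroline. Compound tested at concentrations up to 10 μM.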

T47D [9] = assay: Inhibition of hypoxia-induced HIF-1beta protein accumulation in human T47D cell nucleus at 10 to 100 nM treated after 4 hrs of hypoxia by Western blotting; type: functional, cell-based
Method in brief: (§3)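 Nuclear extracts prepared from T47D cells held at 1% O2 for 4 h with or without compound. HIF-1α and HIF-1β protein levels determined by western blot.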

T47D [10] = assay: Inhibition of electron transport protein complex 1-mediated cellular respiration in digitonin-permeabilized human T47D cells at 10 nM presence of succinate; type: cell-based
Method in brief: (§4)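 Clark-type oxygen electrode used to follow O2 consumption in T47D cells permeabilized with 10 μM digitonin. Substrates and inhibitors added one after another at set times. For complex I, respiration was started with malate/pyruvate, compound (10 nM) was added, then succinate was added to feed complex II.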

T47D [11] = assay: Inhibition of oxygen consumption in human T47D cells; type: functional, cell-based
Method in brief: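 Oxygen consumption measured with a Clark-type electrode in non-permeabilized T47D cells. Rotenone served as the complex I reference. Data given as % inhibition versus untreated control, averaged over three independent experiments with SD.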

T47D [12] = assay: Inhibition of tumor angiogenesis in human T47D cells in conditioned medium at 10 nM treated after 16 hrs of hypoxia by HUVEC-based tube formation assay; type: functional, cell-based
Method in brief: (§5)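 Conditioned media collected from T47D cells treated for 16 h, normoxic or hypoxic (1% O2), with or without compound (10 nM). Media applied to HUVECs for tube formation. Relative tube length and branching points counted in three random fields, mean with SD. One-way ANOVA with Bonferroni post hoc test.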

T47D [13] = assay: Inhibition of electron transport protein complex 4-mediated cellular respiration in digitonin-permeabilized human T47D cells at 10 to 30 nM presence of succinate; type: cell-based
T47D [14] = assay: Inhibition of tumor angiogenesis in human T47D cells in normoxic conditioned medium at 10 nM by HUVEC-based tube formation assay; type: functional, cell-based; method in brief: as §5
[15] = Neurotoxicity in Wistar rat cerebellar granule neurons assessed as apoptotic cells at 0.01 uM after 24 hrs using propidium iodide and Hoescht 33342 staining; type: toxicity, cell-based; details: neuron
Method in brief: (§6)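 Primary cerebellar granule neurons from 6-7-day-old Wistar rat pups, cultured 6-10 days at 37 °C. Cells exposed to compound for 24 h, then stained 20 min with Hoechst 33342 (5 μg/mL) and propidium iodide (1 μg/mL) in pH 7.3 buffer. At least 100 cells scored per treatment. Scoring: PI+ = late apoptotic/necrotic; PI− with condensed or fragmented nuclei = apoptotic; PI− with swollen, fragmented nuclei = early necrotic.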

[16] = Neurotoxicity in Wistar rat cerebellar granule neurons assessed as cell death at 10 nM after 24 hrs using propidium iodide and Hoescht 33342 staining; type: toxicity, cell-based; details: neuron, 0.01 µM; method in brief: as §6
T47D [17] = assay: Inhibition of electron transport protein complex 2-mediated cellular respiration in digitonin-permeabilized human T47D cells at 10 to 30 nM presence of succinate; type: cell-based; method in brief: as §4
T47D [18] = assay: Reduction of hypoxia-induced secreted VEGF protein level in human T47D cells after 16 hrs by ELISA; type: functional, cell-based
Method in brief: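 T47D cells exposed to 1% O2 or 10 μM 1,10-phenanthroline for 16 h with or without compound. Secreted VEGF in conditioned medium measured by ELISA and normalized to cellular protein (micro BCA). Mean with SD, N = 3. One-way ANOVA with Bonferroni post hoc test.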

T47D [19] = assay: Inhibition of electron transport protein complex 3-mediated cellular respiration in digitonin-permeabilized human T47D cells at 10 to 30 nM presence of succinate; type: cell-based; method in brief: as §4
T47D [20] = assay: Inhibition of hypoxia-induced HIF-1alpha protein accumulation in human T47D cell nucleus at 10 to 100 nM treated after 4 hrs of hypoxia by Western blotting; type: functional, cell-based; method in brief: as §3
[21] = Neurotoxicity in Wistar rat cerebellar granule neurons assessed as attached dead cells at 0.1 uM after 24 hrs using propidium iodide and Hoescht 33342 staining; type: toxicity, cell-based; details: neuron; method in brief: as §6

With `C=CC/C=C\Cc1csc(C(C)(C)[C@@H](C/C=C\C(=C)CCNC(=O)OC)OC(C)=O)n1` the inhibition (T47D [1]) was “Active”, the Activity (MDA-MB-231) was “Active” and the inhibition (T47D [2]) was “Dose-dependent effect”. For the same compound, the Activity (T47D [3]) was 55% and the inhibition (T47D [4]) was “Dose-dependent effect”.

With `C=CC/C=C\Cc1csc(C(C)(C)[C@H](O)C/C=C/C(O)(CO)CCNC(=O)OC)n1` (stereo not given in full) the inhibition (T47D [1]) was “inactive”, the Activity (MDA-MB-231) was “Active” and the inhibition (T47D [5]) was “inactive”. For the same compound, the inhibition (T47D [6]) was “Active” and the inhibition (T47D [7]) was “inactive”.

In the case of `C=CC/C=C\Cc1csc(C(C)(C)[C@H](O)C/C=C\C(=C)CCNC(=O)OC)n1` [MYCOTHIAZOLE], the inhibition (T47D [8]) is reported as “inactive”, the inhibition (T47D [9]) is reported as “inactive” and the inhibition (T47D [10]) is reported as “Active”. The inhibition (T47D [1]) was “Active”, the Activity (MDA-MB-231) was “Active” and the inhibition (T47D [11]) was “Dose-dependent effect”. For the same compound, the inhibition (T47D [12]) was “Active”, the inhibition (T47D [13]) was “inactive” and the inhibition (T47D [14]) was “inactive”. For the same compound, the Activity [15] was 85%, the Activity [16] was “Toxic” and the inhibition (T47D [2]) was “Dose-dependent effect”. For the same compound, the Activity (T47D [3]) was 55%, the inhibition (T47D [4]) was “Dose-dependent effect” and the inhibition (T47D [17]) was “inactive”. The Activity (T47D [18]) was “Active”, the inhibition (T47D [19]) was “inactive” and the inhibition (T47D [20]) was “Active”.

With `C=C(C)[C@H]1Cc2c(ccc3c2O[C@@H]2COc4cc(OC)c(OC)cc4[C@@H]2C3=O)O1` [ROTENONE] the Activity [16] was “Toxic” and the Activity [21] was 60%.
